Consider ten compounds from ChEMBL document CHEMBL1132955 (J Med Chem, 2000).

pEC50: −log10 of the molar value.

The subject of test [1] is Human alphaherpesvirus 3. The experiment in a line: Evaluated for the anti-VZV activity, the concentration required to reduce VZV YS plaque formation after 5 days in HEL cell cultures compared to untreated controls. The format is functional, organism-based. As to conditions: Human alphaherpesvirus 3, ys, 120 h. In a few lines: (§1)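 Confluent HEL fibroblasts infected with VZV at 20 PFU/well. Residual virus removed after 1-2 h adsorption. Cells then kept in MEM with 2% inactivated FCS, 1% L-glutamine and 0.3% sodium bicarbonate plus serial compound dilutions. […] OKA and YS strains are TK-competent; 07 and YS-R are TK-deficient.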

The subject of test [2] is Human alphaherpesvirus 3. Kind of test: Evaluated for the anti-VZV activity, the concentration required to reduce VZV OKA plaque formation after 5 days in HEL cell cultures compared to untreated controls. In kind it is functional, organism-based. As to conditions: Human alphaherpesvirus 3, oka, 120 h. In a few lines:
as §1

Test [3] concerns Human alphaherpesvirus 3. The experiment in a line: Evaluated for the anti-VZV, the concentration required to reduce VZV TK -07 ( thymidine kinase-deficient strain ) plaque formation after 5 days in HEL cell cultures compared to untreated controls. The format is functional, organism-based. As to conditions: Human alphaherpesvirus 3, tk-07, HEL, 120 h. The procedure, abridged: as §1

Test [4] concerns Human alphaherpesvirus 3. The experiment in a line: Evaluated for the anti-VZV, the concentration required to reduce VZVTK-YS-R ( thymidine kinase-deficient strain ) plaque formation after 5 days in HEL cell cultures compared to untreated controls. The note with it: Human alphaherpesvirus 3, ys-r, 120 h. In kind it is functional, organism-based. In a few lines: as §1
For test [5], the system named is Human alphaherpesvirus 3. The experiment in a line: (§2) cytostatic concentration required to reduce the HEL cell number by 50%. after 5 days in the absence of virus. In kind it is functional. The note with it: Human alphaherpesvirus 3, HEL, 120 h. In a few lines:
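HEL cells in 96-well plates treated with graded compound concentrations without virus for 5 days. Cells then trypsinized and counted with a Coulter counter.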

The subject of test [6] is Human alphaherpesvirus 3. The experiment in a line: (§3) Minimal cytotoxic concentration, the concentration required to cause a microscopically visible alteration of normal cell morphology. In kind it is functional. In a few lines:
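Uninfected HEL cell cultures exposed to graded compound concentrations. Morphology inspected by microscope. MCC is the lowest concentration producing a visible change in normal cell morphology.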

In test [7] the test system is Human alphaherpesvirus 3. Kind of test: Evaluated for the anti-VZV, the concentration of compounds in uM required to reduce VZVTK-07 ( thymidine kinase-deficient strain ) plaque formation after 5 days in HEL cell cultures compared to untreated controls. The format is functional, organism-based. The note with it: Human alphaherpesvirus 3, tk-07, HEL, 120 h.
The subject of test [8] is Human alphaherpesvirus 3. Kind of test: Evaluated for the anti-VZV activity, the concentration of compounds in uM required to reduce VZV […] plaque formation after 5 days in HEL cell cultures compared to untreated controls. The format is functional, organism-based. As to conditions: Human alphaherpesvirus 3, ys, 120 h.
In test [9] the test system is Human alphaherpesvirus 3. Kind of test: Evaluated for the anti-VZV activity, the concentration of compounds in uM required to reduce VZV OKA plaque formation after 5 days in HEL cell cultures compared to untreated controls. The format is functional, organism-based. The note with it: Human alphaherpesvirus 3, oka, 120 h. In a few lines: as §1
Test [10] concerns Human alphaherpesvirus 3. The experiment in a line: Evaluated for the anti-VZV, the concentration of compounds in uM required to reduce VZVTK-YS-R ( thymidine kinase-deficient strain ) plaque formation after 5 days in HEL cell cultures compared to untreated controls. In kind it is functional, organism-based. The note with it: Human alphaherpesvirus 3, tkys-r, 120 h.
In test [11] the test system is Human alphaherpesvirus 3. The experiment in a line: Evaluated for the anti-VZV activity, the concentration of compounds in uM required to reduce VZV OKA Plaque formation after 5 days in HEL cell cultures compared to untreated controls. The format is functional, organism-based. The note with it: Human alphaherpesvirus 3, oka, 120 h. In a few lines:
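Confluent HEL fibroblasts infected with VZV at 20 PFU/well. Residual virus removed after 1-2 h adsorption. Cells then kept in MEM with 2% inactivated FCS, 1% L-glutamine and 0.3% sodium bicarbonate plus serial compound dilutions. OKA and YS strains are TK-competent; 07 and YS-R are TK-deficient.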

In test [12] the test system is Human alphaherpesvirus 3. The test is described as §3. The format is functional. The note with it: Human alphaherpesvirus 3, t.
In test [13] the test system is Human alphaherpesvirus 3. Described as §2. In kind it is functional. The note with it: Human alphaherpesvirus 3, t, 120 h. The procedure, abridged:
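HEL fibroblasts, grown in MEM with 10% inactivated FCS, 1% L-glutamine and 0.3% sodium bicarbonate, were treated in 96-well cultures with varying compound concentrations for 5 days without virus. Cells were then trypsinized and counted with a Coulter counter. The value is the concentration giving 50% reduction in cell number.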

Test [14] concerns Human alphaherpesvirus 3. Kind of test: Evaluated for the anti-VZV, the concentration of compounds in uM required to reduce VZV TK-YS-R ( thymidine kinase-deficient strain ) plaque formation after 5 days in HEL cell cultures compared to untreated controls. The format is functional, organism-based. As to conditions: Human alphaherpesvirus 3, ys-r, 120 h. In a few lines:
as §1

The test system of test [15] is Human alphaherpesvirus 3. The experiment in a line: Evaluated for the anti-VZV activity, which is the concentration of compounds in uM required to reduce VZV YS plaque formation after 5 days in HEL cell cultures compared to untreated controls. The format is functional, organism-based. The note with it: Human alphaherpesvirus 3, ys, 120 h. The procedure, abridged: as §1

Test [16] deals with Human alphaherpesvirus 3. The experiment in a line: Evaluated for the anti-VZV activity, the concentration of compounds in uM required to reduce VZV TK-07 (thymidine kinase-deficient strain ) plaque formation after 5 days in HEL cell cultures compared to untreated controls. As to conditions: Human alphaherpesvirus 3, tk-07, HEL, 120 h.

One may read the pEC50 as the EC50 on a negative log10 scale, so that one unit is a factor of ten. As usually defined, the CC50 is the concentration giving 50% cytotoxicity. Lower therefore signals harm at low concentration. Take `O=c1nc2oc(-c3ccccc3)cc2cn1[C@H]1C[C@H](O)[C@@H](CO)O1`: the negative logarithm of the EC50 (pEC50) with Human alphaherpesvirus 3 [1] was 6.80; in the test with Human alphaherpesvirus 3 [2], 6.55; in the test on Human alphaherpesvirus 3 [3], < 3.70; in the test with Human alphaherpesvirus 3 [4] it was 3.79. The half-maximal cytotoxic concentration (CC50) in the test with Human alphaherpesvirus 3 [5] was > 200000 nM. Further, in the test with Human alphaherpesvirus 3 [6], the MCC was > 200 µM.
As to `CCCCCCCCc1cc2cn([C@H]3C[C@H](O)[C@@H](CO)O3)c(=O)nc2o1`, the negative-log EC50 (pEC50) in the test with Human alphaherpesvirus 3 [7] was < 4.30; in the test on Human alphaherpesvirus 3 [8] it was 7.62; in the test with Human alphaherpesvirus 3 [9], 8.10; in the test on Human alphaherpesvirus 3 [10], < 4.30. Further, in the test with Human alphaherpesvirus 3 [5], the CC50 was > 50000 nM. Also, the MCC in the test with Human alphaherpesvirus 3 [6] was > 50 µM.
`CCCCCCCCc1ccc(-c2cc3cn([C@H]4C[C@H](O)[C@@H](CO)O4)c(=O)nc3o2)cc1`: the negative-log EC50 (pEC50) in the test on Human alphaherpesvirus 3 [7] is < 4.70; in the test on Human alphaherpesvirus 3 [8] it was 7.57; in the test on Human alphaherpesvirus 3 [10] it was < 4.70; in the test on Human alphaherpesvirus 3 [11], 7.40. In addition, the cytotoxic concentration (CC50) with Human alphaherpesvirus 3 [5] was > 200000 nM. The MCC in the test on Human alphaherpesvirus 3 [6] is > 20 µM.
For the compound `Nc1nc2c(ncn2COCCO)c(=O)[nH]1` [ACYCLOVIR], the half-maximal cytotoxic concentration (CC50) in the test on Human alphaherpesvirus 3 [5] was > 200000 nM. Besides, the MCC in the test with Human alphaherpesvirus 3 [6] is > 200 µM.
Consider `O=c1nc2oc(-c3ccc(Br)cc3)cc2cn1[C@H]1C[C@H](O)[C@@H](CO)O1`, for which the negative-log EC50 (pEC50) was < 4.30 with Human alphaherpesvirus 3 [7], 6.30 in the test on Human alphaherpesvirus 3 [8], < 4.30 in the test on Human alphaherpesvirus 3 [10] and 6.30 in the test with Human alphaherpesvirus 3 [11]. Also, the MCC in the test on Human alphaherpesvirus 3 [6] was 50 µM.
As for `O=c1nc2oc(-c3ccc(Cl)cc3)cc2cn1[C@H]1C[C@H](O)[C@@H](CO)O1`, the negative logarithm of the EC50 (pEC50) in the test on Human alphaherpesvirus 3 [7] is < 4.30; in the test with Human alphaherpesvirus 3 [8], 7.00; in the test on Human alphaherpesvirus 3 [10], < 4.30; with Human alphaherpesvirus 3 [11], 7.00. In addition, in the test with Human alphaherpesvirus 3 [6], the MCC was 200 µM.
As to `CCCCCCCCCCc1cc2cn([C@H]3C[C@H](O)[C@@H](CO)O3)c(=O)nc2o1`, the pEC50 in the test with Human alphaherpesvirus 3 [7] was < 4.30; in the test on Human alphaherpesvirus 3 [8] it was 8.10; in the test with Human alphaherpesvirus 3 [10], < 4.30; in the test on Human alphaherpesvirus 3 [11] it was 7.82. Besides, the CC50 in the test with Human alphaherpesvirus 3 [5] was > 50000 nM. The MCC in the test with Human alphaherpesvirus 3 [6] is > 50 µM.
On to `O=c1[nH]c(=O)n([C@H]2C[C@H](O)[C@@H](CO)O2)cc1/C=C/Br` [BRIVUDINE], for which the negative logarithm of the EC50 (pEC50) was < 3.82 with Human alphaherpesvirus 3 [7], 8.52 with Human alphaherpesvirus 3 [8], < 3.82 with Human alphaherpesvirus 3 [10] and 8.52 with Human alphaherpesvirus 3 [11]. Further, in the test on Human alphaherpesvirus 3 [12], the MCC was > 400 µM. Further, the CC50 in the test on Human alphaherpesvirus 3 [13] is > 400000 nM.
Consider `Cc1ccc(-c2cc3cn([C@H]4C[C@H](O)[C@@H](CO)O4)c(=O)nc3o2)cc1`, for which the pEC50 was 7.22 in the test with Human alphaherpesvirus 3 [9], < 3.70 with Human alphaherpesvirus 3 [14], 7.22 with Human alphaherpesvirus 3 [15] and 3.99 with Human alphaherpesvirus 3 [16]. For the same compound, the half-maximal cytotoxic concentration (CC50) in the test with Human alphaherpesvirus 3 [5] was > 200000 nM. Also, in the test with Human alphaherpesvirus 3 [6], the MCC was > 200 µM.
`CCCCCCCCCc1cc2cn([C@H]3C[C@H](O)[C@@H](CO)O3)c(=O)nc2o1`: the negative-log EC50 (pEC50) in the test with Human alphaherpesvirus 3 [7] was < 3.70; in the test with Human alphaherpesvirus 3 [8], 7.70; in the test with Human alphaherpesvirus 3 [10] it was < 3.70; in the test on Human alphaherpesvirus 3 [11], 7.70. Also, in the test on Human alphaherpesvirus 3 [5], the CC50 is > 200000 nM. Also, in the test on Human alphaherpesvirus 3 [6], the MCC was > 200 µM.
